Experimental data as given in ChEMBL document CHEMBL1208778, “Synthesis and anti-cancer activity of chalcone linked imidazolones” (2010).
Active and inactive are the calls of the source. No cut-off for these calls is given here.

Legend:
[1] = Growth inhibition of human RPMI8266 cells; format: functional
Procedure, shortened: (§1)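 Five-dose testing was run within the NCI (Bethesda) in vitro Anticancer Screen Program on a panel of 53 human tumour cell lines from nine cancer types. Growth inhibition is reported as GI50.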

K562 = test: Growth inhibition of human K562 cells; format: functional; procedure, shortened: as §1
A549 = test: Growth inhibition of human A549 cells; format: functional; procedure, shortened: as §1
EKVX = test: Growth inhibition of human EKVX cells; format: functional; procedure, shortened: as §1
HOP-62 = test: Growth inhibition of human HOP62 cells; format: functional; procedure, shortened: as §1
HOP-92 = test: Growth inhibition of human HOP92 cells; format: functional; procedure, shortened: as §1
NCI-H226 = test: Growth inhibition of human NCI-H226 cells; format: functional; procedure, shortened: as §1
NCI-H23 = test: Growth inhibition of human NCI-H23 cells; format: functional; procedure, shortened: as §1
NCI-H322M = test: Growth inhibition of human NCI-H322M cells; format: functional; procedure, shortened: as §1
NCI-H460 = test: Growth inhibition of human NCI-H460 cells; format: functional; procedure, shortened: as §1
NCI-H522 = test: Growth inhibition of human NCI-H522 cells; format: functional; procedure, shortened: as §1
COLO 205 = test: Growth inhibition of human COLO205 cells; format: functional; procedure, shortened: as §1
HCC 2998 = test: Growth inhibition of human HCC2998 cells; format: functional; procedure, shortened: as §1
HCT-116 = test: Growth inhibition of human HCT116 cells; format: functional; procedure, shortened: as §1
HCT-15 = test: Growth inhibition of human HCT15 cells; format: functional; procedure, shortened: as §1
HT-29 = test: Growth inhibition of human HT-29 cells; format: functional; procedure, shortened: as §1
KM12 = test: Growth inhibition of human KM12 cells; format: functional; procedure, shortened: as §1
SW-620 = test: Growth inhibition of human SW620 cells; format: functional
Procedure, shortened: (§2)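 Compounds that passed a preliminary screen were tested at five doses in the NCI (Bethesda) in vitro Anticancer Screen Program against a 53-line human tumour panel spanning leukemia, lung, colon, CNS, melanoma, ovarian, renal, prostate and breast. Growth inhibition is reported as GI50.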

SF-268 = test: Growth inhibition of human SF268 cells; format: functional; procedure, shortened: as §1
SF-295 = test: Growth inhibition of human SF295 cells; format: functional; procedure, shortened: as §1
SF-539 = test: Growth inhibition of human SF539 cells; format: functional; procedure, shortened: as §1
SNB-19 = test: Growth inhibition of human SNB19 cells; format: functional; procedure, shortened: as §2
SNB-75 = test: Growth inhibition of human SNB75 cells; format: functional; procedure, shortened: as §2
U-251 = test: Growth inhibition of human U251 cells; format: functional; procedure, shortened: as §2
A498 = test: Growth inhibition of human A498 cells; format: functional; procedure, shortened: as §1
786-0 = test: Growth inhibition of human 786-0 cells; format: functional; procedure, shortened: as §1
ACHN = test: Growth inhibition of human ACHN cells; format: functional; procedure, shortened: as §1
CAKI-1 = test: Growth inhibition of human Caki1 cells; format: functional; procedure, shortened: as §1
RXF 393 = test: Growth inhibition of human RXF393 cells; format: functional; procedure, shortened: as §1
SN12C = test: Growth inhibition of human SN12C cells; format: functional; procedure, shortened: as §2
TK-10 = test: Growth inhibition of human TK10 cells; format: functional; procedure, shortened: as §2
UO-31 = test: Growth inhibition of human UO31 cells; format: functional; procedure, shortened: as §2
PC-3 = test: Growth inhibition of human PC3 cells; format: functional; procedure, shortened: as §1
OVCAR-3 = test: Growth inhibition of human OVCAR-3 cells; format: functional; procedure, shortened: as §1
OVCAR-4 = test: Growth inhibition of human OVCAR4 cells; format: functional; procedure, shortened: as §1
OVCAR-5 = test: Growth inhibition of human OVCAR5 cells; format: functional; procedure, shortened: as §1
OVCAR-8 = test: Growth inhibition of human OVCAR8 cells; format: functional; procedure, shortened: as §1
NCI/ADR-RES = test: Growth inhibition of human NCI/ADR-RES cells; format: functional; procedure, shortened: as §1
SK-OV-3 = test: Growth inhibition of human SKOV3 cells; format: functional; procedure, shortened: as §2
MCF7 [2] = test: Growth inhibition of human MCF7 cells; format: functional; procedure, shortened: as §1
MDA-MB-231 = test: Growth inhibition of human MDA-MB-231 cells; format: functional; procedure, shortened: as §1
[3] = Growth inhibition of human Hs 578T cells; format: functional; procedure, shortened: as §1
BT-549 = test: Growth inhibition of human BT549 cells; format: functional; procedure, shortened: as §1
T47D = test: Growth inhibition of human T47D cells; format: functional; procedure, shortened: as §2
LOX IMVI = test: Growth inhibition of human LOXIMVI cells; format: functional; procedure, shortened: as §1
Malme-3M = test: Growth inhibition of human MALME-3M cells; format: functional; procedure, shortened: as §1
M14 = test: Growth inhibition of human M14 cells; format: functional; procedure, shortened: as §1
MDA-MB-435 = test: Growth inhibition of human MDA-MB-435 cells; format: functional; procedure, shortened: as §1
SK-MEL-2 = test: Growth inhibition of human SK-MEL-2 cells; format: functional; procedure, shortened: as §1
SK-MEL-28 = test: Growth inhibition of human SK-MEL-28 cells; format: functional; procedure, shortened: as §1
SK-MEL-5 = test: Growth inhibition of human SK-MEL-5 cells; format: functional; procedure, shortened: as §1
UACC-257 = test: Growth inhibition of human UACC257 cells; format: functional; procedure, shortened: as §2
UACC-62 = test: Growth inhibition of human UACC62 cells; format: functional; procedure, shortened: as §2
MCF7 [4] = test: Cell cycle arrest in human MCF7 cells assessed as accumulation at G0 phase at 10 uM after 24 hrs by FACS analysis; format: functional
Procedure, shortened: (§3)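 MCF-7 breast carcinoma cells were exposed to 10 µM test compound for 24 h, with DMSO as the vehicle control. Cell-cycle distribution was read by FACS as the percentage of cells in G0, G1, S and G2/M.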

MCF7 [5] = test: Cell cycle arrest in human MCF7 cells assessed as accumulation at G1 phase at 10 uM after 24 hrs by FACS analysis; format: functional; procedure, shortened: as §3
MCF7 [6] = test: Cell cycle arrest in human MCF7 cells assessed as accumulation at S phase at 10 uM after 24 hrs by FACS analysis; format: functional; procedure, shortened: as §3
MCF7 [7] = test: Cell cycle arrest in human MCF7 cells assessed as accumulation at G2/M phase at 10 uM after 24 hrs by FACS analysis; format: functional; procedure, shortened: as §3
MCF7 [8] = test: Cell cycle arrest in human MCF7 cells assessed as accumulation at G0 phase at 30 uM after 24 hrs by FACS analysis; format: functional
Procedure, shortened: (§4)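 MCF-7 cells were treated at 30 µM for 24 h alongside a DMSO control. Fractions in G0, G1, S and G2/M phases were measured by FACS, and values are means of three experiments.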

MCF7 [9] = test: Cell cycle arrest in human MCF7 cells assessed as accumulation at G1 phase at 30 uM after 24 hrs by FACS analysis; format: functional; procedure, shortened: as §4
MCF7 [10] = test: Cell cycle arrest in human MCF7 cells assessed as accumulation at S phase at 30 uM after 24 hrs by FACS analysis; format: functional; procedure, shortened: as §4
MCF7 [11] = test: Cell cycle arrest in human MCF7 cells assessed as accumulation at G2/M phase at 30 uM after 24 hrs by FACS analysis; format: functional; procedure, shortened: as §4
MCF7 [12] = test: Induction of apoptosis in human MCF7 cells assessed as decrease in procaspase 7 level at 30 uM after 24 hrs by Western blot analysis; format: functional, cell-based
Procedure, shortened: (§5)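 MCF-7 breast carcinoma cells were exposed to 30 µM compound for 24 h, with CA-4 as positive control. Cell lysates were then immunoblotted with antibodies to procaspase-7 and cleavage-specific PARP, using β-actin as loading control.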

MCF7 [13] = test: Induction of apoptosis in human MCF7 cells assessed as […] in PARP cleavage at 30 uM after 24 hrs by Western blot analysis; format: functional, cell-based; procedure, shortened: as §5

With COc1cc(/C=C/C(=O)c2cccc(-n3cc(-c4ccc(Cl)cc4)[nH]c3=O)c2)ccc1O the GI50 [1] was 1.33 µM, the GI50 (K562) was 1.42 µM and the GI50 (A549) was 6.78 µM. The GI50 (EKVX) was 9.61 µM, the GI50 (HOP-62) was 2.84 µM and the GI50 (HOP-92) was 1.26 µM. The GI50 (NCI-H226) was 2.77 µM, the GI50 (NCI-H23) was 3.18 µM and the GI50 (NCI-H322M) was 4.58 µM. It also gave a GI50 (NCI-H460) of 3.9 µM, a GI50 (NCI-H522) of 2.36 µM and a GI50 (COLO 205) of 3.4 µM. For the same molecule, the GI50 (HCC 2998) was 1.85 µM, the GI50 (HCT-116) was 1.46 µM and the GI50 (HCT-15) was 1.8 µM. The GI50 (HT-29) was 2.97 µM, the GI50 (KM12) was 1.48 µM and the GI50 (SW-620) was 2 µM. The GI50 (SF-268) was 2.5 µM, the GI50 (SF-295) was 10.5 µM and the GI50 (SF-539) was 1.78 µM. The GI50 (SNB-19) was 3.17 µM, the GI50 (SNB-75) was 2.75 µM and the GI50 (U-251) was 2.23 µM. The GI50 (A498) was 2.82 µM, the GI50 (786-0) was 2.07 µM and the GI50 (ACHN) was 2.19 µM. The GI50 (CAKI-1) was 2.64 µM, the GI50 (RXF 393) was 6.4 µM and the GI50 (SN12C) was 2.87 µM. The GI50 (TK-10) was 4.67 µM, the GI50 (UO-31) was 1.67 µM and the GI50 (PC-3) was 1.95 µM. It also gave a GI50 (OVCAR-3) of 1.56 µM, a GI50 (OVCAR-4) of 4.64 µM and a GI50 (OVCAR-5) of 2 µM. The GI50 (OVCAR-8) was 4.18 µM, the GI50 (NCI/ADR-RES) was 2.28 µM and the GI50 (SK-OV-3) was 3.19 µM. It also gave a GI50 (MCF7 [2]) of 2.3 µM, a GI50 (MDA-MB-231) of 3.87 µM and a GI50 [3] of 4.67 µM. It also gave a GI50 (BT-549) of 2.52 µM, a GI50 (T47D) of 3.09 µM and a GI50 (LOX IMVI) of 1.63 µM. For the same molecule, the GI50 (Malme-3M) was 3.06 µM, the GI50 (M14) was 2.86 µM and the GI50 (MDA-MB-435) was 2.25 µM. For the same molecule, the GI50 (SK-MEL-2) was 3.66 µM, the GI50 (SK-MEL-28) was 2.06 µM and the GI50 (SK-MEL-5) was 1.8 µM. For the same molecule, the GI50 (UACC-257) was 8.69 µM, the GI50 (UACC-62) was 2.74 µM and the Activity (MCF7 [4]) was 3.56%. For the same molecule, the Activity (MCF7 [5]) was 46.69%, the Activity (MCF7 [6]) was 18.1% and the Activity (MCF7 [7]) was 31.65%. The Activity (MCF7 [8]) was 32.89%, the Activity (MCF7 [9]) was 50.61% and the Activity (MCF7 [10]) was 6.17%. The Activity (MCF7 [11]) was 10.35%, the Activity (MCF7 [12]) was “Active” and the Activity (MCF7 [13]) was “Active”.
